Like-named read-outs stand apart in the source and are kept apart here.

One assay deals with MRSA. The assay can be described thus: Kirby-Bauer disc diffusion. Format: cell-based, methicillin-resistant Staphylococcus aureus. The conditions noted are these: Staphylococcus aureus. An outline of the steps:
(§1)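 Kirby-Bauer method. Mueller Hinton agar plates were seeded with the test bacteria. Discs carrying 30 µg of test compound were placed on the surface and left to diffuse for 30 min at 4 °C. Plates were incubated at 37 °C, and inhibition zones were measured in mm.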

The test system of the next assay is S. Typhimurium TA100. The conditions noted are these: highest dose 250 μg/100 μL, cited from earlier work.
For the next assay, the system named is S. Typhimurium TA98. The conditions noted are these: highest dose 250 μg/100 μL, ref Sharma et al.[46]; cited from earlier work.
A further assay concerns VRE. The assay can be described thus: Kirby-Bauer disc diffusion. The format is cell-based, Vancomycin-resistant Enterococcus. The conditions noted are these: HFM-2P, teicoplanin 30 µg/disc. The procedure, abridged: as §1
In another assay the test system is pBR322 plasmid DNA. The assay can be described thus: DNA nicking assay. The format is biochemical. The conditions noted are these: with Fenton's reagent; 10 µg/mL. The procedure, abridged: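 pBR322 supercoiled plasmid (2 µL of a 50 µg/100 µL stock) mixed with 10 µL Fenton's reagent (80 mM FeCl₃, 30 mM H₂O₂, 50 mM ascorbic acid) and test compound (2–10 µg/mL) in water to 20 µL. Incubated for 30 min at 37 °C, then run on 1% agarose gel. Form I, II and III percentages were derived by densitometry. Water replaced Fenton's reagent as the negative control, and rutin served as the positive control.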

`CN[C@H](CC(C)C)C(=O)N[C@H]1C(=O)N[C@@H](CC(N)=O)C(=O)N[C@H]2C(=O)N[C@H]3C(=O)N[C@H](C(=O)N[C@H](C(=O)O)c4cc(O)cc(O)c4-c4cc3ccc4O)[C@H](O)c3ccc(c(Cl)c3)Oc3cc2cc(c3O[C@@H]2O[C@H](CO)[C@@H](O)[C@H](O)[C@H]2O[C@H]2C[C@](C)(N)[C@H](O)[C@H](C)O2)Oc2ccc(cc2Cl)[C@H]1O` [vancomycin] gave a zone of inhibition at 30 µg/disc in the assay on MRSA of 18 mm.

As to `CC1OC(n2ccc(NC(=O)c3ccc(N)cc3)nc2=O)CCC1OC1OC(C)C(N(C)C)C(O)C1O` (stereo not shown) [plicacetin], in the assay on S. Typhimurium TA100 (ref Devi et al.[33]), the Antimutagenic activity is on record as 41.10–88.53%. Take salvianolic acid B: the figures for the Antimutagenic activity in the assay on S. Typhimurium TA100 (ref Sharma et al.[46]) and with S. Typhimurium TA98 were 41.10–88.53% and 47.87–88.11%, respectively. In the assay on VRE, teicoplanin came in with a Zone of inhibition of 15 mm.

As for `C[C@@H]1O[C@@H](OC[C@H]2O[C@@H](Oc3c(-c4ccc(O)c(O)c4)oc4cc(O)cc(O)c4c3=O)[C@H](O)[C@@H](O)[C@@H]2O)[C@H](O)[C@H](O)[C@H]1O` [Rutin, rutin], in the assay with pBR322 plasmid DNA, the “Form I (supercoiled) DNA” value is reported as 54.72% and the “Form II DNA” value is listed as 45.27%.
